Source: ChEMBL document CHEMBL1151801, “Synthesis of new indeno[1,2-e]pyrimido[4,5-b][1,4]diazepine-5,11-diones as potential antitumor agents” (2008)
Activity calls are given as the source filed them.

What was measured:
[1] = Antitumor activity against human Hs 578T cells after 48 hrs by SRB assay; format: functional; settings: for CC50: read-out: LC50 (the source's name)
How it was run: (§1)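 NCI in vitro human tumor cell line screen. Cells were exposed continuously to compound for 48 h at five concentration levels (100, 10, 1.0, 0.1 and 0.01). Growth was estimated by sulforhodamine B protein staining. GI50 is the concentration giving a 50% reduction in net protein increase relative to control cells over the incubation.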

HOP-92 = assay: Antitumor activity against human HOP92 cells after 48 hrs by SRB assay; format: functional; settings: HOP-92, 48 h; how it was run: as §1
M14 = assay: Antitumor activity against human M14 cells after 48 hrs by SRB assay; format: functional; settings: M14, 48 h; how it was run: as §1
NCI-H322M = assay: Antitumor activity against human NCI-H322M cells after 48 hrs by SRB assay; format: functional; settings: for CC50: read-out: LC50 (the source's name); how it was run: as §1
OVCAR-3 = assay: Antitumor activity against human OVCAR-3 cells after 48 hrs by SRB assay; format: functional; settings: OVCAR-3, 48 h; for CC50: read-out: LC50 (the source's name); how it was run: as §1
TK-10 = assay: Antitumor activity against human TK10 cells after 48 hrs by SRB assay; format: functional; settings: TK-10, 48 h
How it was run: (§2)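 NCI in vitro human tumor cell line screen. Continuous 48 h drug exposure at five concentrations (100, 10, 1.0, 0.1 and 0.01 µM). Cell growth estimated by sulforhodamine B protein staining. GI50 defined as the concentration giving 50% reduction in net protein increase versus control cells over the incubation.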

SK-MEL-5 = assay: Antitumor activity against human SK-MEL-5 cells after 48 hrs by SRB assay; format: functional; settings: SK-MEL-5, 48 h; how it was run: as §1
LOX IMVI = assay: Antitumor activity against human LOXIMVI cells after 48 hrs by SRB assay; format: functional; how it was run: as §1
RXF 393 = assay: Antitumor activity against human […] cells after 48 hrs by SRB assay; format: functional; settings: RXF 393, 48 h; how it was run: as §1
Malme-3M = assay: Antitumor activity against human MALME-3M cells after 48 hrs by SRB assay; format: functional; how it was run: as §1
SNB-19 = assay: Antitumor activity against human SNB19 cells after 48 hrs by SRB assay; format: functional; settings: SNB-19, 48 h; how it was run: as §1
SF-539 = assay: Antitumor activity against human SF539 cells after 48 hrs by SRB assay; format: functional; settings: SF-539, 48 h; how it was run: as §1
NCI-H460 = assay: Antitumor activity against human NCI-H460 cells after 48 hrs by SRB assay; format: functional; settings: NCI-H460, 48 h; for CC50: read-out: LC50 (the source's name); how it was run: as §1
NCI/ADR-RES = assay: Antitumor activity against human NCI/ADR-RES cells after 48 hrs by SRB assay; format: functional; how it was run: as §1
UACC-62 = assay: Antitumor activity against human UACC62 cells after 48 hrs by SRB assay; format: functional; settings: UACC-62, 48 h; how it was run: as §2
SK-OV-3 = assay: Antitumor activity against human SKOV3 cells after 48 hrs by SRB assay; format: functional; settings: SK-OV-3, 48 h; how it was run: as §1
OVCAR-5 = assay: Antitumor activity against human OVCAR5 cells after 48 hrs by SRB assay; format: functional; settings: OVCAR-5, 48 h; how it was run: as §1
SK-MEL-28 = assay: Antitumor activity against human SK-MEL-28 cells after 48 hrs by SRB assay; format: functional; settings: SK-MEL-28, 48 h; how it was run: as §1
NCI60 = assay: Antitumor activity against human NCI60 cells at 1 uM; format: functional, cell-based
[2] = read-out: LC50 (the source's name)

| Structure (SMILES) | GI50 [1] | CC50 [1] | GI50 (HOP-92) | LC50 (HOP-92) | GI50 (NCI-H322M) | CC50 (NCI-H322M) | GI50 (OVCAR-3) | CC50 (OVCAR-3) | GI50 (SF-539) | LC50 (concentration killing 50% of cells) (SF-539) | GI50 (NCI-H460) | CC50 (NCI-H460) | GI50 (NCI/ADR-RES) | LC50 (NCI/ADR-RES) | GI50 (SK-OV-3) | LC50 (concentration killing 50% of cells) (SK-OV-3) | Activity (NCI60) | also measured |
| --- | --- | --- | --- | --- | --- | --- | --- | --- | --- | --- | --- | --- | --- | --- | --- | --- | --- | --- |
| CSc1nc2c(c(=O)[nH]1)NC1=C(C(=O)c3ccccc31)C(c1ccc(F)cc1)N2 (centres undefined) | 5.85 µM | > 100 µM | 9.52 µM | > 100 µM | 13.9 µM | > 100 µM | 3.38 µM | 61.8 µM | 8.9 µM | 92 µM | 5.1 µM | > 100 µM | 6.42 µM | > 100 µM | 14.1 µM | > 100 µM | Active | GI50 (M14): 6.29 µM; CC50 (M14; [2]): > 100 µM; GI50 (TK-10): 12.9 µM; CC50 (TK-10; [2]): > 100 µM; GI50 (SK-MEL-5): 6.13 µM; CC50 (SK-MEL-5; [2]): > 100 µM; GI50 (LOX IMVI): 8.78 µM; CC50 (LOX IMVI; [2]): 95.2 µM; GI50 (RXF 393): 14.5 µM; CC50 (RXF 393; [2]): 92.8 µM; GI50 (Malme-3M): 19.6 µM; CC50 (Malme-3M; [2]): > 100 µM; GI50 (SNB-19): 15.9 µM; CC50 (SNB-19; [2]): > 100 µM; GI50 (UACC-62): 3.04 µM; CC50 (UACC-62; [2]): > 100 µM; GI50 (OVCAR-5): 17.7 µM; CC50 (OVCAR-5; [2]): 95.6 µM; GI50 (SK-MEL-28): 9.03 µM; CC50 (SK-MEL-28; [2]): > 100 µM |
| CSc1nc2c(c(=O)[nH]1)NC1=C(C(=O)c3ccccc31)C(c1ccccc1)N2 (centres undefined) | 2.1 µM | > 100 µM | 12 µM | > 100 µM | 13.5 µM | > 100 µM | 2.12 µM | 46.4 µM | 2.84 µM | > 100 µM | 3.16 µM | > 100 µM | 4.54 µM | > 100 µM | 7.65 µM | > 100 µM | Active |  |
